We go through 6 compounds from ChEMBL document CHEMBL4145656, “Additional Insights into Hypericum perforatum Content: Isolation, Total Synthesis, and Absolute Configuration of Hyperbiphenyls A and B from Immunomodulatory Root Extracts” (J Nat Prod, 2018).

Data set [1] relates to HUVEC. The data set is described as follows: Immunomodulatory activity in HUVEC assessed as inhibition of IFNgamma-induced MICA expression at 10 uM pretreated for 1 hr followed by IFNgamma stimulation and measured after 48 hrs by immunostaining based flow cytometry relative to control. Type of data set: functional. On the technique in general: Flow cytometry measures light scatter and fluorescence of single cells or particles in a stream.

Data set [2] relates to HUVEC. Briefly: Immunomodulatory activity in HUVEC assessed as inhibition of IFNgamma-induced HLA-E expression at 10 uM pretreated for 1 hr followed by IFNgamma stimulation and measured after 48 hrs by immunostaining based flow cytometry relative to control. Type of data set: functional. A digest of the protocol: (§1)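 Endothelial cells were stimulated with IFNγ to upregulate MHC class II and HLA-E in the presence of test agent at 10 μM. Surface expression was measured by flow cytometry.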

Data set [3] has as its system HUVEC. Briefly: Immunomodulatory activity in HUVEC assessed as inhibition of IFNgamma-induced HLA-DR expression at 10 uM pretreated for 1 hr followed by IFNgamma stimulation and measured after 48 hrs by immunostaining based flow cytometry relative to control. Type of data set: functional. Summed up: as §1
The subject of data set [4] is HUVEC. Briefly: Immunomodulatory activity in HUVEC assessed as inhibition of IFNgamma-induced MHC-1 expression at 10 uM pretreated for 1 hr followed by IFNgamma stimulation and measured after 48 hrs by immunostaining based flow cytometry relative to control. It counts as functional. Summed up:
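Cultured vascular endothelial cells were stimulated with IFNγ to upregulate MHC molecules (MHC class I, class II, HLA-E) in the presence of the test compound at 10 μM. Surface expression of MHC was then quantified by flow cytometry.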

Data set [5] relates to HUVEC. The data set is described as follows: Immunomodulatory activity in HUVEC assessed as inhibition of IFNgamma-induced MHC1 expression at 5 to 50 uM measured by ELISA relative to control. Type of data set: functional, Homo sapiens. Summed up:
(§2)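 Cell-based ELISA on cultured vascular endothelial cells quantifying surface molecules. Cells were stimulated with TNF to induce VCAM-1 and MICA, or with IFNγ to induce MHC class I. Test agents were present at 5, 25 and 50 μM.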
(An ELISA detects its analyte on a solid surface through an enzyme-linked reagent.)

Data set [6] deals with HUVEC. Briefly: Immunomodulatory activity in HUVEC assessed as inhibition of TNFalpha-induced MICA expression at 5 to 50 uM measured by ELISA relative to control. It counts as functional, Homo sapiens. Summed up: as §2
Data set [7] concerns HUVEC. Briefly: Effect on MHC-1 expression in HUVEC at 10 uM measured after 1 hr by immunostaining based flow cytometry. Type of data set: ADME, cell-based. To be noted: human.
Data set [8] concerns HUVEC. The data set is described as follows: Effect on HLA-DR expression in HUVEC at 10 uM measured after 1 hr by immunostaining based flow cytometry. It counts as ADME, cell-based. The following applies: human.
The test system of data set [9] is HUVEC. The data set is described as follows: Effect on HLA-E expression in HUVEC at 10 uM measured after 1 hr by immunostaining based flow cytometry. Type of data set: ADME, cell-based. The following applies: human.
Data set [10] relates to HUVEC. Briefly: Reduction in basal MICA expression in HUVEC at 10 uM measured after 1 hr by immunostaining based flow cytometry. Type of data set: ADME, cell-based. The arrangement: scale not given: the % may be the effect or the level left. The following applies: human.
Data set [11] has as its system HUVEC. The data set is described as follows: Immunomodulatory activity in HUVEC assessed as inhibition of TNFalpha-induced VCAM1 expression at 5 to 50 uM measured by ELISA relative to control. Type of data set: functional, Homo sapiens. A digest of the protocol: as §2

The source made the active and inactive calls. The rule behind the calls is not given here. A value given as a limit tells only on which side of the number the result lay.

Turning to `COc1cc2oc3cc(O)cc(O)c3c(=O)c2c2c1OC(C)(C)C=C2`, the outcome in the data set with HUVEC [1] (Homo sapiens), in the data set on HUVEC [2] (Homo sapiens), in the data set with HUVEC [3] (Homo sapiens) and in the data set on HUVEC [4] (Homo sapiens) was inactive.
On to `COc1cc(-c2ccccc2)cc2c1C[C@@H](C(C)(C)O)O2`, for which the outcome in the data set with HUVEC [1] (Homo sapiens), in the data set on HUVEC [2] (Homo sapiens), in the data set with HUVEC [3] (Homo sapiens) and in the data set with HUVEC [4] (Homo sapiens) was inactive.
As to `COc1cc(C2Oc3c(OC)cc4c(=O)c5ccccc5oc4c3OC2CO)ccc1O` (configuration not stated), the outcome with HUVEC [1] (Homo sapiens), in the data set with HUVEC [2] (Homo sapiens), in the data set on HUVEC [3] (Homo sapiens) and in the data set on HUVEC [4] (Homo sapiens) was inactive.
As to `O.O=P(O)(O)C(O)(Cn1ccnc1)P(=O)(O)O` [ZOLEDRONIC ACID], in the data set with HUVEC [4], the Activity came out at 67%.
For `COc1cc(-c2ccccc2)cc2c1C[C@H](O)C(C)(C)O2`, the outcome in the data set on HUVEC [1] (Homo sapiens), in the data set on HUVEC [2] (Homo sapiens), in the data set with HUVEC [3] (Homo sapiens) and in the data set with HUVEC [4] (Homo sapiens) was inactive.
For the compound `COc1c(O)ccc2c(=O)c3c(O)cc4c(c3oc12)C(C)(C)C(C)O4` (configuration not stated), the “inhibition (INH)” value is 10 - 25% in the data set with HUVEC [5], <10% in the data set with HUVEC [6] and >50% in the data set with HUVEC [11]. Besides, the Activity result is listed as “Non-Toxic” with HUVEC [7]; “Non-Toxic” in the data set on HUVEC [8]; 24% in the data set with HUVEC [1]; “Non-Toxic” in the data set with HUVEC [9]; 25% in the data set with HUVEC [10]; 40% in the data set with HUVEC [2]. Also, in the data set with HUVEC [3], the Activity was determined as 25%.
